ChEMBL document CHEMBL3407478, “Development of a series of aryl pyrimidine kynurenine monooxygenase inhibitors as potential therapeutic agents for the treatment of Huntington's disease” (J Med Chem, 2015)

Tests used:
Rattus norvegicus [1] = assay: Inhibition of KMO in Sprague-Dawley rat brain assessed as time duration for elevation in kynurenic acid plasma level at 10 mg/kg, po by […] analysis; type: functional
[2] = Half life in Sprague-Dawley rat plasma at 10 mg equivalents/kg, po after 0.25 to 12 hrs; type: ADME, organism-based
Outline: (§1)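 Male Sprague-Dawley rats given a single oral dose of 10 mg equiv/kg as a 2 mg equiv/mL solution in 10% hydroxypropyl-β-cyclodextrin. Plasma, liver, kidney, cortex, striatum and CSF levels were measured from 0.25 to 12 h. Brain tissue was taken from nonperfused brains. CSF AUCN covers 0–8 h because the elimination phase was undefined.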

Rattus norvegicus [3] = assay: Inhibition of KMO in po dosed Sprague-Dawley rat plasma assessed as elevation in kynurenine plasma level by […] analysis; type: functional, organism-based
Rattus norvegicus [4] = assay: Inhibition of KMO in Sprague-Dawley rat striatum brain microdialysate assessed as time duration for elevation in kynurenine level at 10 mg/kg, po by […] analysis; type: functional
Outline: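 Freely moving Sprague-Dawley rats given 10 mg/kg po, with a microdialysis probe implanted in the striatum. Dialysate was sampled over 0–240 min for free compound and for KYN, KYNA, AA and 3-HK, quantified by LC-MS/MS. Metabolite changes were compared with t = 0 min by 2-way ANOVA.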

Brain = assay: Dose normalized Cmax in Sprague-Dawley rat brain at 6.2 mg equivalents/kg, iv; type: ADME, tissue-based; conditions: in vivo
Kidney = assay: Dose normalized AUC (0 to infinity) in Sprague-Dawley rat kidney at 10 mg equivalents/kg, po after 0.25 to 12 hrs; type: ADME, organism-based; conditions: in vivo; outline: as §1
[5] = Half life at steady state in Sprague-Dawley rat plasma at 6.2 mg equivalents/kg, iv; type: ADME, cell-free

half-life [2]: 1.7 h
Cmax/dose (Brain): 0.25 µM·kg/mg
AUC/dose (Kidney): 70 µM·kg·h/mg
half-life [5]: 1.8 h
Compound: O=C(O)c1cc(-c2ccc(OC3CC3)c(Cl)c2)ncn1
Time (Rattus norvegicus [1]): >=4 hr
inhibition (Rattus norvegicus [3]): Dose-dependent effect
Time (Rattus norvegicus [4]): 40 min
